Measurements from ChEMBL document CHEMBL3098047, “Design, synthesis and structure-activity relationships of substituted oxazole-benzamide antibacterial inhibitors of FtsZ” (Bioorg Med Chem Lett, 2014).
Values after ≈ are worked out from the molar mass of the structure shown.

Tests used:
[1] = system: Staphylococcus aureus; assay: Antibacterial activity against Staphylococcus aureus ATCC 29213 by broth microdilution method; type: functional
Method in brief: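 Broth microdilution MIC per CLSI guidelines against S. aureus ATCC 29213; MIC in µg/mL.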

[2] = biological target: T1, Cell division protein FtsZ (Staphylococcus aureus) (UniProt P0A031); assay: Inhibition of Staphylococcus aureus ATCC 29213 FtsZ-mediated cell division phenotype
T1 sequence (whole entry): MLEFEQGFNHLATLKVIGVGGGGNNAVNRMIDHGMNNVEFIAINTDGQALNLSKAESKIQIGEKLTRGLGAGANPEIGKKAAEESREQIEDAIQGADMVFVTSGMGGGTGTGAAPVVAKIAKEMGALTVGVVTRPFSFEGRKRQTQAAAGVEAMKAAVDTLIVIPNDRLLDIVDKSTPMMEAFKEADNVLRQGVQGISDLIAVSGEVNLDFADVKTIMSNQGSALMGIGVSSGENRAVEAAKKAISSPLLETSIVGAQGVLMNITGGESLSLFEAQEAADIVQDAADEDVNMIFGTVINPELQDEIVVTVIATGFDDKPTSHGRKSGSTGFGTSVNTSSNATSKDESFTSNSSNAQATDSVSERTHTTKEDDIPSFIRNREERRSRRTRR
Method in brief: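 S. aureus ATCC 29213 cell division inhibition assay run alongside MIC testing; value is the lowest concentration at which an inhibition of cell division phenotype was seen (µg/mL).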

[3] = Kinetic solubility of the compound in PBS buffer at pH 7.4 after 24 hrs by turbidimetric method; type: physicochemical; settings: read-out: Kinetic_solubility
Method in brief: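 Turbidimetric: doubling dilutions in DMSO diluted twenty-fold into PBS pH 7.4, equilibrated 24 h at room temperature, absorbance read at 620 nm. Value is highest concentration with no measurable precipitate.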

[4] = system: Staphylococcus aureus; assay: Antibacterial activity against Staphylococcus aureus harboring FtsZ G196A mutant by broth microdilution method; type: functional
Method in brief: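 S. aureus ATCC 29213 derivative with G196A substitution in FtsZ; MIC by broth microdilution following CLSI guidelines; reported in µg/mL.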

Structure (SMILES)	solubility kinetic at 24 h [3] [µg/mL]	MIC [1] [µg/mL]	MIC [2] [µg/mL]	MIC [4] [µg/mL]
NC(=O)c1c(F)ccc(OC(CCO)c2nc(-c3ccc(C(F)(F)F)cc3)c(Br)o2)c1F (racemic)		0.5 (≈ 0.959 µM)	0.5 (≈ 0.959 µM)	
NC(=O)c1c(F)ccc(OC(CO)c2nc(-c3ccc(Cl)cc3)c(Br)o2)c1F (racemic)		0.25 (≈ 0.528 µM)	0.25 (≈ 0.528 µM)	
NC(=O)c1c(F)ccc(OC(c2cccnc2)c2nc(-c3ccc(Cl)cc3)c(Br)o2)c1F (racemic)		4 (≈ 7.68 µM)	4 (≈ 7.68 µM)	
CN(C)CCC(Oc1ccc(F)c(C(N)=O)c1F)c1nc(-c2ccc(C(F)(F)F)cc2)c(Br)o1 (racemic)		8 (≈ 14.6 µM)	16 (≈ 29.2 µM)	
NC(=O)c1c(F)ccc(OCc2nc(-c3ccc(Cl)cc3)c(Br)o2)c1F		0.06 (≈ 0.135 µM)	0.03 (≈ 0.0676 µM)	2 (≈ 4.51 µM)
NC(=O)c1c(F)ccc(OCc2nc(-c3ccc(Cl)cc3)c(CCCO)o2)c1F		2 (≈ 4.73 µM)	2 (≈ 4.73 µM)	> 64
NC(=O)c1c(F)ccc(O[C@@H](CO)c2nc(-c3ccc(C(F)(F)F)cc3)c(Br)o2)c1F		16 (≈ 31.5 µM)	16 (≈ 31.5 µM)	64 (≈ 126 µM)
NC(=O)c1c(F)ccc(OCc2nc(-c3ccc(OC(F)(F)F)cc3)c(Br)o2)c1F		0.06 (≈ 0.122 µM)	0.03 (≈ 0.0608 µM)	2 (≈ 4.06 µM)
COc1oc(COc2ccc(F)c(C(N)=O)c2F)nc1-c1ccc(Cl)cc1		0.5 (≈ 1.27 µM)	0.5 (≈ 1.27 µM)	
NC(=O)c1c(F)ccc(OCc2nc(-c3ccc(C(F)(F)F)cc3)c(Br)o2)c1F	12.5 (≈ 26.2 µM)	0.12 (≈ 0.251 µM)	0.12 (≈ 0.251 µM)	4 (≈ 8.38 µM)
NC(=O)c1c(F)ccc(OCc2nc(-c3ccccc3)co2)c1F		16 (≈ 48.4 µM)	16 (≈ 48.4 µM)	> 64
NC(=O)c1c(F)ccc(OCc2nc(-c3ccc(Cl)cc3)c(N)o2)c1F		> 64	> 64	> 64
COc1ccc(-c2nc(COc3ccc(F)c(C(N)=O)c3F)oc2-c2ccccc2)cc1		0.12 (≈ 0.275 µM)	0.12 (≈ 0.275 µM)	> 64
NC(=O)c1c(F)ccc(OCc2nc(-c3ccc(O)cc3)co2)c1F		8 (≈ 23.1 µM)	8 (≈ 23.1 µM)	> 64
NC(=O)c1c(F)ccc(OCc2nc(-c3ccc(Cl)cc3)co2)c1F		4 (≈ 11 µM)	4 (≈ 11 µM)	> 64
NC(=O)c1c(F)ccc(OCc2nc(-c3ccc(OC(F)(F)F)cc3)c(C(F)(F)F)o2)c1F		0.5 (≈ 1.04 µM)	0.5 (≈ 1.04 µM)	> 64

More lines, main results first:

solubility kinetic at 24 h [3] [µg/mL]	Structure (SMILES)	MIC [1] [µg/mL]	MIC [2] [µg/mL]	MIC [4] [µg/mL]
25 (≈ 45.5 µM)	CC(=O)OCC(Oc1ccc(F)c(C(N)=O)c1F)c1nc(-c2ccc(C(F)(F)F)cc2)c(Br)o1 (racemic)	0.5 (≈ 0.91 µM)	0.5 (≈ 0.91 µM)	
400 (≈ 728 µM)	NC(=O)c1c(F)ccc(OC(CCC(=O)O)c2nc(-c3ccc(C(F)(F)F)cc3)c(Br)o2)c1F (racemic)	8 (≈ 14.6 µM)	8 (≈ 14.6 µM)	
> 800	NC(=O)c1c(F)ccc(OC(COP(=O)(O)O)c2nc(-c3ccc(C(F)(F)F)cc3)c(Br)o2)c1F (racemic)			
50 (≈ 93.4 µM)	NC(=O)c1c(F)ccc(OC(CCCO)c2nc(-c3ccc(C(F)(F)F)cc3)c(Br)o2)c1F (racemic)	1 (≈ 1.87 µM)	1 (≈ 1.87 µM)	
100 (≈ 181 µM)	NC(=O)c1c(F)ccc(OC(CC(O)CO)c2nc(-c3ccc(C(F)(F)F)cc3)c(Br)o2)c1F (racemic)	0.5 (≈ 0.907 µM)	0.5 (≈ 0.907 µM)	
400 (≈ 618 µM)	NC(=O)c1c(F)ccc(OC(COC(=O)NCCN2CCCC2)c2nc(-c3ccc(C(F)(F)F)cc3)c(Br)o2)c1F (racemic)			
200 (≈ 323 µM)	NC(=O)c1c(F)ccc(OC(COC(=O)N2CCNCC2)c2nc(-c3ccc(C(F)(F)F)cc3)c(Br)o2)c1F (racemic)			
200 (≈ 329 µM)	CNCCNC(=O)OCC(Oc1ccc(F)c(C(N)=O)c1F)c1nc(-c2ccc(C(F)(F)F)cc2)c(Br)o1 (racemic)			
